Assay outcomes (PubChem)
EP2 modulator: modulates human prostaglandin E2 receptor EP2 signaling; EP2-expressing cells, cAMP HTRF FRET, PGE2 co-stimulation; actives 0.83% (n = 260,000); AID 940; induction, % at 25 µM;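 active means compounds whose cAMP rise, as percent of the full-agonist control response, exceeds 60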;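 further: rat C6 glioma line stably carrying human EP2 under a CMV promoter; the protocol text gives 20 µM as final concentration; 100% = response of wells given 1 µM PGE2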
Target sequence (P43116 whole entry, looked up): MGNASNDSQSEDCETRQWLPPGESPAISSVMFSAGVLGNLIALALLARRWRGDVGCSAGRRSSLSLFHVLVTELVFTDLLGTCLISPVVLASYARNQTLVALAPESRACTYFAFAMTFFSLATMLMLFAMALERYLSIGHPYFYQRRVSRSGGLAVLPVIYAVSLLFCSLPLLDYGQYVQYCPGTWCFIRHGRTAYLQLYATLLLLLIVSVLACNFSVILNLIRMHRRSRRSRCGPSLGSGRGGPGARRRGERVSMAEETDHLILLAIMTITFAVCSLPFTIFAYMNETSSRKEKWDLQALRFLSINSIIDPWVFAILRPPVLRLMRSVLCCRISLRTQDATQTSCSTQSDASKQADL
OX1R antag-1: OX1R (human) antagonism. OX1R-expressing cells, FRET antagonist read-out. AID 485270. actives 1.8% (n = 330,000). inhibition, % at 6.6 µM. O43613; in the data active means inhibition mostly above about 38%, no sharp cut-off; inactive means mostly below about 40%;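 further: 0% = agonist challenge alone and 100% = reference antagonist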
CHO parental Ca: counter-screen: ATP calcium response change in parental CHO cells; inhibition, % at 5.6 µM; AID 463079; actives 0.63% (n = 330,000); parental CHO-K1, ATP-induced calcium, Fluo-8 fluorescence;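 active means inhibition above that plate's mean sample inhibition plus 3 SD, cut at about 26% in these data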;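 further: 0% = ATP-challenged DMSO wells and 100% = DMSO wells without ATP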
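Material: parental CHO cells / Compound: single nominal dose of 5.6 µM per compound / Signal: Fluo-8 fluorescence / Replicates: singlicate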
GPR7 antagonist: antagonists of human GPR7 (neuropeptides B/W receptor 1); P48145; actives 1.1% (n = 290,000); inhibition, % at 4.4 µM; GPR7-expressing cells, fluorescence antagonist assay; in the data active means inhibition above about 16%, passing the limit was not always enough;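 further: cells stimulated with the agonist NPW; 0% = agonist with vehicle and 100% = vehicle without agonist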
OX1R antag-2: blocks the human orexin 1 receptor; O43613; CHO/OX1R cells, Fluo-8 calcium fluorescence, orexin A; inhibition, % at 5 µM; actives 0.43% (n = 330,000); AID 434989;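 active means inhibition above its plate's threshold, mean inhibition of all tested compounds on the plate plus 3 SD, cut at about 37% in these data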;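 further: 0% = orexin A challenge wells and 100% = SB-334867-A antagonist wells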
EP2 antag: inhibitors of human EP2 prostaglandin E2 receptor. P43116. C6 glioma cells expressing human EP2, cAMP TR-FRET; cells stimulated with saturating PGE2. inhibition, % at 25 µM. actives 0.52% (n = 260,000);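 active means percent inhibition above 40 after rounding to a whole number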;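 further: rat C6 glioma host cells with rolipram phosphodiesterase inhibitor present; the protocol text gives 20 µM as final concentration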
* marks the source's active call; other numbers are inactive results. A selection: hits, their analogues and other compounds. The true share with any hit is near 3.7%.

COc1ccc2c(c1OC)C(=O)O[C@H]2[C@H]1c2c(cc3c(c2OC)OCO3)CCN1C was read as EP2 modulator 68* and EP2 antag 10.
For COc1ccc(S(=O)(=O)N2CCN(CC(=O)Nc3ccc(F)c(F)c3)CC2)cc1 the results were EP2 modulator -14, OX1R antag-1 26, CHO parental Ca -2, GPR7 antagonist 30*, OX1R antag-2 -4 and EP2 antag 9.
For O=C(Nc1ccc(N2CCN(C(=O)c3ccccc3)CC2)cc1)c1ccc([N+](=O)[O-])o1 the results were EP2 modulator -48, GPR7 antagonist 5 and EP2 antag 49*.
For O=C(CSc1nc(C2CC2)nc2ccccc12)Nc1ccccc1 the results were OX1R antag-1 26, CHO parental Ca -14, GPR7 antagonist -3 and OX1R antag-2 -8.
CCOc1ccccc1NC(=O)C1CCCCN1S(=O)(=O)c1ccccc1 (centres undefined) was read as OX1R antag-1 53*, CHO parental Ca -25 and OX1R antag-2 33.
Screening COc1cccc(NC(=O)CN(C)C(=O)CSCC(=O)Nc2ccc(C)cc2)c1 returned OX1R antag-1 30*, CHO parental Ca -13 and OX1R antag-2 12.
Screening CC(=O)N1CCN(c2ccc([N+](=O)[O-])c(NCc3cccnc3)c2)CC1 returned EP2 modulator 16, OX1R antag-1 42*, CHO parental Ca -12, GPR7 antagonist -13, OX1R antag-2 -12 and EP2 antag 10.
Screening Cn1ncc(SCc2ccccc2)c(Cl)c1=O returned EP2 modulator -31, OX1R antag-1 23, CHO parental Ca 22, GPR7 antagonist -15, OX1R antag-2 12 and EP2 antag 6.
Screening FC(F)(F)c1cccc(NC(=S)N2CCCC2)c1 returned OX1R antag-1 8, CHO parental Ca -11, GPR7 antagonist -21 and OX1R antag-2 -17.
`Cc1sc2ncnc(NCC(O)c3ccccc3)c2c1C` (centres undefined) gave OX1R antag-1 28, CHO parental Ca 43*, GPR7 antagonist 2 and OX1R antag-2 20.
`Cc1nc2sc3c(c2c2nnc(SCC(=O)NCc4ccc5c(c4)OCO5)n12)CCC(C)C3` (centres undefined) gave EP2 modulator 32 and EP2 antag 10.
O=C(NC1CC1)C1CCN(c2ncnc3c2sc2cccc(F)c23)CC1 was read as EP2 modulator -8, OX1R antag-1 68*, CHO parental Ca -12, GPR7 antagonist 4, OX1R antag-2 -11 and EP2 antag 16.
COn1c(C)c(C(C)=O)c2c3no[n+]([O-])c3ccc21 was read as EP2 modulator 13, OX1R antag-1 22, CHO parental Ca -12, GPR7 antagonist -8, OX1R antag-2 -6 and EP2 antag 13.
Screening COc1ccccc1NC(=O)CSc1nc(C2CCCCC2)nc2ccccc12 returned EP2 modulator 79* and EP2 antag 6.
`CCOC(=O)CSc1nc(C2CCCCC2)nc2ccccc12` gave EP2 modulator 66* and EP2 antag 10.
Cc1cc(Br)ccc1NC(=O)CNC(=O)CN1C(=O)NC2(CCCCCC2)C1=O was read as EP2 modulator 11, OX1R antag-1 38, CHO parental Ca -23, GPR7 antagonist -4, OX1R antag-2 -12 and EP2 antag 18.
For COc1ccc(CCNC(=O)CCNS(=O)(=O)c2cccc3nonc23)cc1OC the results were EP2 modulator 21, OX1R antag-1 40, CHO parental Ca -9, GPR7 antagonist 8, OX1R antag-2 -14 and EP2 antag -3.
Screening C/C(=N\NC(=O)c1cccnc1)c1cccc([N+](=O)[O-])c1 returned EP2 modulator 12, OX1R antag-1 29, CHO parental Ca -19, GPR7 antagonist -15, OX1R antag-2 -23 and EP2 antag 9.
For COc1ccc(N2CCN(C(=O)CCS(=O)(=O)c3ccc(OC)cc3)CC2)cc1 the results were EP2 modulator -12, OX1R antag-1 12, CHO parental Ca -13, GPR7 antagonist -13, OX1R antag-2 -16 and EP2 antag 3.
`Cc1csc(N/N=C/c2ccc(O)c([N+](=O)[O-])c2)n1` gave EP2 modulator 8, OX1R antag-1 34, CHO parental Ca -1, GPR7 antagonist -9, OX1R antag-2 -3 and EP2 antag 3.
`O=c1[nH]c(NCCO)nc2c1C1(CCCCC1)Cc1ccccc1-2` gave EP2 modulator 45, OX1R antag-1 10, CHO parental Ca 81*, GPR7 antagonist -13, OX1R antag-2 20 and EP2 antag 18.
`Oc1nc(Nc2cccc(Cl)c2)sc1/C=C1\C=Nc2ccccc21` gave EP2 modulator -10, OX1R antag-1 67, CHO parental Ca -7, GPR7 antagonist 4, OX1R antag-2 -12 and EP2 antag 21.
`CCOc1ccccc1NC(=O)C(NCC1CCCCC1)c1ccccc1` (centres undefined) gave EP2 modulator 65*, OX1R antag-1 7, CHO parental Ca -8, GPR7 antagonist -24, OX1R antag-2 -30 and EP2 antag 9.
Screening O=S1(=O)CCN(c2ccccc2CC(c2c[nH]c3ccccc23)c2c[nH]c3ccccc23)CC1 returned EP2 modulator 7 and EP2 antag 52*.
For Oc1ccc(-c2n[nH]c(C(F)(F)F)c2-c2ccccc2)c(O)c1 the results were EP2 modulator -12, OX1R antag-1 21, CHO parental Ca 57*, GPR7 antagonist 1, OX1R antag-2 15 and EP2 antag 7.
Screening CC1CCN(c2nc3c(c(=O)n(C)c(=O)n3C)n2CCSc2nc3ccccc3s2)CC1 returned EP2 modulator 61*, OX1R antag-1 15, CHO parental Ca -32, GPR7 antagonist -4, OX1R antag-2 -29 and EP2 antag 9.
For CC1CC(=O)Nc2ccccc2N1C(=O)CSc1nnnn1C (centres undefined) the results were OX1R antag-1 1, CHO parental Ca -4 and OX1R antag-2 -18.
CCc1cc(Cn2nc(-c3ccccc3)cc2C(=O)NCc2cccs2)on1 was read as OX1R antag-1 50, CHO parental Ca 50* and OX1R antag-2 42.
`Cc1ccnc(SCC(=O)Nc2ccccc2F)n1` gave EP2 modulator -18 and EP2 antag 14.
For NC(=O)C1CCN(C(=O)COc2ccc3ccccc3c2)CC1 the results were EP2 modulator -18, OX1R antag-1 14, CHO parental Ca 8, GPR7 antagonist -3, OX1R antag-2 -2 and EP2 antag 10.
O=C(c1ccccc1)c1ccccc1N1C(=O)C=CC1=O was read as EP2 modulator -49, OX1R antag-1 9, CHO parental Ca 5, GPR7 antagonist -8, OX1R antag-2 10 and EP2 antag 45*.
